Compound activity as filed in PubChem BioAssay.
DNMT1 inh: human DNMT1 methyltransferase inhibitors, primary screen, biochemical, molecular beacon, fluorescence, HinP1I cleavage, uHTS | actives 0.83% (n = 360,000) | AID 588458, 2011 | inhibition (reported as % activation of signal), % at 10 µM | DNA (cytosine-5)-methyltransferase 1 (Homo sapiens), P26358; in the data active = inhibition above about 50%
LMPTP block: LMPTP phosphatase inhibitors, primary screen, biochemical, fluorescence intensity, uHTS; Low molecular weight phosphotyrosine protein phosphatase (Homo sapiens), P24666; inhibition, % at 20 µM; actives 0.22% (n = 360,000); recombinant LMPTP-A, OMFP fluorogenic substrate;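 active = compounds that cut the enzyme signal by at least half of the control window in the single-dose screen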;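 note: plate controls were DMSO wells with enzyme plus substrate for no effect and substrate without enzyme for full effect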
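Assay system: LMPTP-A phosphatase enzyme | Input: 0.625 nM enzyme | Also added: Fluorogenic phosphatase substrate OMFP at 400 µM final | Compound dosing: One test concentration per compound, 20 µM, with 3% DMSO overall | Schedule: 50 min enzyme reaction at room temperature, protected from light | Signal: Fluorescence intensity | Benchmarks: no-enzyme and uninhibited controls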
STEP block: STEP phosphatase inhibitors, primary screen, biochemical, fluorescence intensity, uHTS | AID 588621, 2011 | inhibition, % at 20 µM | actives 0.25% (n = 360,000) | recombinant STEP, OMFP fluorogenic substrate;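 active = inhibition at 20 µM, scaled per plate between control wells, above about 37%, limit read from the data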;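 note: 0% = DMSO with enzyme and substrate and 100% = substrate only without enzyme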
Target sequence (P54829 whole entry, looked up): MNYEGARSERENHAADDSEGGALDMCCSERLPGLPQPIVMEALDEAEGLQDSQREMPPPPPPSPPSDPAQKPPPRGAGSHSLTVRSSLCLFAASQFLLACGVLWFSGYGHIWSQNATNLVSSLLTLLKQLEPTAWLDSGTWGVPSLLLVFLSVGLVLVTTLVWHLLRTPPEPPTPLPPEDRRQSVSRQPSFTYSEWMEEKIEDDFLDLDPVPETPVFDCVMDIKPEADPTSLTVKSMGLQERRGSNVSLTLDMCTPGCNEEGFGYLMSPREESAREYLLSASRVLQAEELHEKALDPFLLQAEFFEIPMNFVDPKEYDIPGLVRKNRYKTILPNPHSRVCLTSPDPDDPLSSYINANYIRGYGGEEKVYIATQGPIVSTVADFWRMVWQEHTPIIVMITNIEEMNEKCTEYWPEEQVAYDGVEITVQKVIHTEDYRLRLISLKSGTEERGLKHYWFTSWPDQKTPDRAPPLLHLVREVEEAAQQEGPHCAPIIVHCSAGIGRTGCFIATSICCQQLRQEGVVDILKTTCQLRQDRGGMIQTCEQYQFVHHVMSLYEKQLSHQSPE
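Also added – OMFP at 25 µM · Test system – STEP tyrosine phosphatase · Technique – FITC-channel fluorescence of OMFP product · Schedule – 20 min at room temperature, dark · Evaluation – control-normalized % inhibition with plate pattern correction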
SUMO1-SIM PPI: modulators of SUMO1 protein-protein interactions, primary screen, biochemical, uHTS; SUMO1 binding to a labelled peptide, TR-FRET, 1 h; inhibition, % at 20 µM; actives 0.33% (n = 360,000); AID 602429, 2012; in the data active = inhibition above about 37%
Scp-1 inhibitor: Scp-1 phosphatase inhibitors, primary screen, biochemical, colorimetric, uHTS. Carboxy-terminal domain RNA polymerase II polypeptide A small phosphatase 1 (Homo …. Recombinant Scp1, phosphopeptide, malachite green phosphate absorbance. inhibition, % at 20 µM. actives 0.88% (n = 340,000);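 active = inhibition above about 50% at 20 µM, limit read from the data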;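 note: plate controls were DMSO wells with enzyme for no effect and wells lacking enzyme for full effect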
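Assay system: SCP-1 catalytic fragment, aa 76-261 | Buffer or medium: Tris acetate buffer pH 5.5 with MgCl2 and Tween-20 | Compound: One concentration, 20 µM, with 1.0% DMSO | Also added: Phospho 17-mer peptide substrate | Signal: Absorbance at 630 nm | Incubation: 45 min enzyme reaction at room temperature | Measure: % inhibition of SCP-1 phosphate liberation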
HKDC1 inhibitor: HKDC1 hexokinase inhibitors, primary screen, biochemical, fluorescence, uHTS; inhibition, % at 20 µM; recombinant HKDC1, G6PDH/diaphorase resazurin coupled fluorescence; actives 0.16% (n = 340,000); AID 493160, 2011;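 active = inhibition above about 35% when tested at 20 µM, limit read from the data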;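 note: plate controls were DMSO wells with enzyme for no effect and DMSO wells lacking enzyme for full effect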
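Assay system: recombinant HKDC1 hexokinase; detection: coupled resazurin fluorescence, excitation 525 nm, emission 613 nm; benchmarks: DMSO-plus-enzyme-mix negative control, buffer-substituted positive control; compound dosing: single 20 µM dose; schedule: 90 min at room temperature in dark; also added: glucose plus 1 mM ATP as hexokinase substrates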
An asterisk follows results filed as active; · = not tested or not shown. The list is not random: actives were taken first. Their share in the collection is about 1.8%.

SMILES	DNMT1 inh	LMPTP block	STEP block	SUMO1-SIM PPI	Scp-1 inhibitor	HKDC1 inhibitor
COc1ccc(-c2c(C#Cc3ccsc3)c3ccccc3n2C)cc1	32	51*	0	2	46	7
CCNc1nc2c(c(=O)[nH]c(=O)n2C)n1CC(C)C	2	-1	4	43*	-12	-7
CC(C)CCCCCCCCCCCCC(=O)NCC(=O)NC1C(C)OC(Nc2ncnc3nc[nH]c23)C(O)C1O (centres undefined)	94*	-1	1	12	-8	-8
Cc1nc(S/C(=C\c2ccc(-c3ccc(C(=O)O)c(Cl)c3)o2)C(=O)O)n[nH]1	91*	10	26	57*	83*	17
CCc1nc2c(OCCn3cccc3)cccn2c1N(C=O)Cc1ccccc1	-2	0	-1	2	·	·
Oc1ccc2ccccc2c1C=NC12CN3CCN(CN(C3)C1)C2	-11	-4	4	54*	4	29
COCCN(C(=O)c1cc(S(=O)(=O)N2CCCCC2)ccc1Cl)c1c(N)n(CC(C)C)c(=O)[nH]c1=O	2	1	-1	1	-1	0
CSCCC(C(=O)NC1CCCC1)n1c(C2CCCC2)nc2ccccc21 (centres undefined)	·	0	·	-9	·	·
O=C(COC(=O)/C=C/c1ccccc1Cl)NC1CCCC1	2	-1	0	-5	-13	0
CCOC(=O)c1cc(C(=O)c2cc(Cl)ccc2O)coc1=N	-7	1	-1	-1	-8	-4
Nc1ccc2nc(CCCCCCCCc3nc4ccc(N)cc4[nH]3)[nH]c2c1	-14	65*	2	-2	-3	13
COc1ccccc1CNC(=O)Cc1ccc(Br)cc1	6	-2	0	4	2	-3
CCCCCCCCCCC(C(=O)O)C1(C(=O)O)CCC(=O)O1 (centres undefined)	-1	0	0	2	·	·
Cc1cc2cc(CNC(=O)Nc3cccc(Cl)c3)ccc2n1C	69*	4	0	-45	-12	-1
O=C(c1cccs1)c1no[n+]([O-])c1C(=O)c1cccs1	64*	0	33	13	-9	12
COC(=O)c1cc(C(=O)N2CCN(c3cccc(C)c3C)CC2)cc([N+](=O)[O-])c1	-6	0	2	61*	5	-3
COc1ccc(CNC2CC(C)N(C)CC2C)cc1OC (centres undefined)	1	53*	-3	20	-2	-6
CCOC(=O)N1CCC(N(CCN(C)C)C(=S)Nc2cc(C)ccc2C)CC1	-2	-10	-1	-2	-3	-12
CCN1C(=O)/C(=C\c2ccc(-c3ccc([N+](=O)[O-])cc3OC)o2)SC1=Nc1cccc(C(=O)O)c1	-19	8	4	54*	-9	8
Cc1ccc(S(=O)(=O)Nc2ccc(O)c(Sc3ncn[nH]3)c2)cc1	-1	0	1	0	-7	-5
COc1ccc(/C=N/Nc2cc(C)nc3ccccc23)cc1	27	62*	4	-54	3	4
CC(N)C(=O)NC(C(=O)NC(C)C(=O)Nc1cccc2ccccc12)C(C)C (centres undefined)	-10	-1	1	-15	·	·
O=C(O)c1ccc(-c2ccc(/C=N/Nc3ccc([N+](=O)[O-])cc3)o2)cc1	-1	14	-23	-28	85*	3
Cc1cc(/C=C\c2ccc3cc(N(C)C)ccc3[n+]2C)c(C)n1-c1ccccc1	54*	78*	15	0	43	37*
O=C(NC1CCN(Cc2ccccc2)CC1)C(NS(=O)(=O)c1cccc2nsnc12)c1ccccc1 (centres undefined)	-1	0	-4	-22	-1	-6
